Screening data as filed in PubChem BioAssay.
MT stabilize HCS: microtubule stabilization, imaging screen. HeLa tubulin immunostaining HCS, 24 h; share of cells brighter than vehicle mean+2SD. % tubulin-high responders, % at 10 µM. hit rate 0.83% among 200,000;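 active = plate Z-score above 3 for both tubulin-high and condensed-nucleus cell shares, with cell loss under 80%, at 10 µM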;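 also: anti alpha tubulin signal scored within the nucleus-defined area of each cell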
b-catenin transl: alters nuclear translocation of beta-catenin in HeLa cells | immunofluorescence imaging | nuclear translocation activity, % at 5 µM | hit rate 0.3% among 190,000 | AID 1665;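 active = nuclear translocation activity above 50% at 5 µM, with a well cell count of 50 or more; inconclusive = wells under 50 cells across six images, flagged as toxic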;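 also: per-cell ratio of nuclear to cytoplasmic median beta-catenin stain intensity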
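Technique: fluorescence imaging of beta-catenin antibody stain plus DAPI / Material: human HeLa cell line / Incubation: compound treatment 24 h, 37°C, 5% CO2 / Read-out basis: % activation of per-cell nuclear versus cytoplasmic median beta-catenin signal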
ROMK primary: modulators of human ROMK potassium channel; Tet-inducible ROMK, thallium flux fluorescence; actives lie on both sides; B-score at 10 µM; hit rate 2% among 130,000; AID 1918;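 active = signal ratio slope over the read window, or its plate-corrected B-score, at least 3 SD from the plate mean, either direction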;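 also: B-score of the F/F0 ratio slope over 7 to 12 s after thallium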
DTT redox prof: compounds producing H2O2 with reducing agent – biochemical, NIH compound library profiling, artefact control for MLSCN library redox annotation, primary screen; DTT-dependent redox cycling H2O2, phenol red/HRP absorbance; 100% = 100 µM peroxide control, 0% = buffer; activation, % at 10 µM; hit rate 0.03% among 200,000; AID 878;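 active = activation of at least 50% relative to the plate's high and low controls in the primary single-dose screen; inactive = activation below 50%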;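 also: compound incubated with DTT at 0.8 mM final as the reducing agent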
KCC2 mod: modulators of human KCC2 chloride dependent transport. KCC2 cells, thallium flux FluoZin-2 fluorescence. hit rate 2.2% among 190,000. B-score of Tl+ flux slope (higher = more flux/activation; lower = inhibition) at 10 µM;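 active = thallium flux slope and its plate-corrected score both differing from the plate sample mean at a set confidence after two filtering rounds, in either direction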;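 also: slope of fluorescence scaled to starting intensity during 10 to 20 s after thallium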
KCC2 secondary: confirmation of human KCC2 transport modulators | hit rate 15% among 3,700 | HEK293-KCC2, thallium flux, FluoZin2 fluorescence; stronger effect = higher value | shares compounds with KCC2 mod | AID 1713 | normalised thallium flux (F/F0 slope) at 10 µM;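 active = thallium flux slope above the same plate's solvent-only control mean plus 3 SD; inconclusive = the two replicate wells disagree; inactive = no significant difference from solvent-only control wells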
KCC2 bumet counter: bumetanide-insensitive thallium flux in KCC2 cells with ouabain, counter-screen. shares compounds with KCC2 mod. HEK293-KCC2 + bumetanide/ouabain, thallium flux FluoZin2; stronger effect = higher value. normalized thallium flux at 10 µM. hit rate 49% among 3,700;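 active = thallium entry rate above the same plate's blocked-transporter control wells by more than 3 SD; inconclusive = the two repeat wells disagree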;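 also: raw slope of fluorescence over initial fluorescence between 10 and 20 s after thallium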
KCC2 sec2: confirmation of human KCC2 transport modulators; HEK293-KCC2, thallium flux FluoZin2 fluorescence; actives lie on both sides; F/F0 rise rate, 10–20 s post-thallium; shares compounds with KCC2 mod; hit rate 23% among 3,700; normalized thallium flux at 10 µM;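 active = thallium flux slope more than 3 SD above or below the plate's solvent-only control mean, mostly below; inconclusive = the two repeat wells disagreed; inactive = no significant shift from solvent-only controls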
HEK293 Tl flux: acts in parental HEK cells, KCC2 counter-screen. shares compounds with KCC2 mod. HEK293 parental cells, thallium flux FluoZin2, ouabain; baseline-ratio fluorescence slope, 10–20 s after thallium. thallium flux rate (normalised fluorescence) at 10 µM. hit rate 46% among 3,700;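 active = thallium flux rate significantly above the same plate's solvent-only control wells, beyond their mean plus 3 SD; inconclusive = the two replicate wells gave conflicting results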
KCC2 ouabain: confirmation of human KCC2 modulators with ouabain; shares compounds with KCC2 mod; HEK293-KCC2, thallium flux FluoZin2 fluorescence; bidirectional: low = inhibitor, high = activator; raw Tl+ flux slope (below DMSO = inhibition, above = activation) at 10 µM; hit rate 48% among 3,700; AID 1717;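 active = thallium flux slope beyond 3 SD from same-plate DMSO control mean in most replicates, usually higher, sometimes lower; inconclusive = repeat tests gave conflicting results; inactive = no significant difference from controls in most replicates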;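 also: slope of initial-normalized fluorescence between seconds 10 and 20 after thallium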
HEK293 Tl flux2: parental HEK flux effect, counter-screen 2 | HEK293 parental, thallium flux FluoZin-2 fluorescence slope | hit rate 33% among 3,700 | thallium flux slope at 10 µM | AID 1718 | shares compounds with KCC2 mod;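 active = thallium flux slope above the same plate's solvent-control mean plus 3 SD in both duplicate wells; inconclusive = duplicate wells that disagreed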;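 also: run without ouabain in cells lacking the KCC2 cotransporter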
Numbers stand for hits. Compounds with a hit are over-represented: about 3.7% of the library has one in this group of screens.

Screening CC(Oc1ccccc1F)C(=O)NNC(=O)c1cc2ccccc2o1 (configuration not stated) returned MT stabilize HCS inactive, b-catenin transl inactive, ROMK primary inactive, DTT redox prof inactive, KCC2 secondary inactive, KCC2 bumet counter 0.028, KCC2 sec2 inactive, HEK293 Tl flux 0.022, KCC2 ouabain 0.03 and HEK293 Tl flux2 0.016.
CNC(=O)c1ccccc1-c1cn(C)c2ccccc2c1=O was read as MT stabilize HCS inactive, b-catenin transl inactive, ROMK primary inactive, DTT redox prof inactive and KCC2 mod inactive.
For S=C(NCC1CC1)N/N=C/c1ccccc1Cl the results were b-catenin transl inactive, KCC2 mod 10, KCC2 secondary inconclusive, KCC2 bumet counter 0.024, KCC2 sec2 inactive, HEK293 Tl flux 0.01, KCC2 ouabain inconclusive and HEK293 Tl flux2 inactive.
For COc1cccc(C(=O)NNC(=O)c2ccccc2-n2cccc2)c1 the results were MT stabilize HCS inactive, b-catenin transl inactive, ROMK primary inactive, DTT redox prof inactive and KCC2 mod inactive.
Screening Cc1cc(C)cc(C(=O)NCC(=O)OCC(=O)N2CCN(S(=O)(=O)c3ccc4ccccc4c3)CC2)c1 returned MT stabilize HCS inactive, b-catenin transl inactive, DTT redox prof inactive and KCC2 mod inactive.
For CC(C)n1c(=S)[nH]c2scc(-c3cccs3)c2c1=O the results were b-catenin transl inactive, KCC2 mod 110, KCC2 secondary 0.023, KCC2 bumet counter 0.092, KCC2 sec2 0.088, HEK293 Tl flux 0.09, KCC2 ouabain 0.093 and HEK293 Tl flux2 0.085.
`COC(=O)c1ccc2c(=O)n(-c3ccccc3F)c(=S)[nH]c2c1` gave MT stabilize HCS inactive, b-catenin transl inactive, ROMK primary inactive, DTT redox prof inactive, KCC2 mod 5.6, KCC2 secondary inactive, KCC2 bumet counter 0.018, KCC2 sec2 inactive, HEK293 Tl flux 0.012, KCC2 ouabain 0.022 and HEK293 Tl flux2 0.013.
Screening Clc1ccccc1C(c1ccccc1)(c1ccccc1)n1ccnc1 returned MT stabilize HCS inactive, b-catenin transl inactive, ROMK primary inactive, DTT redox prof inactive, KCC2 mod -4.27, KCC2 secondary inactive, KCC2 bumet counter inactive, KCC2 sec2 inactive, HEK293 Tl flux 0.00571, KCC2 ouabain inactive and HEK293 Tl flux2 inactive.
Screening N#Cc1c(NC(=O)c2ccccc2Cl)n(Cc2ccccc2)c2nc3ccccc3nc12 returned MT stabilize HCS inactive, b-catenin transl inactive, DTT redox prof inactive, KCC2 mod -4.6, KCC2 secondary inactive, KCC2 bumet counter inactive, KCC2 sec2 inactive, HEK293 Tl flux 0.0051, KCC2 ouabain 0.014 and HEK293 Tl flux2 inactive.
For O=C(Nc1nnc(-c2ccccn2)o1)c1cccc(Cl)c1 the results were MT stabilize HCS inactive, b-catenin transl inactive, ROMK primary inactive, DTT redox prof inactive, KCC2 mod 10.8, KCC2 secondary inactive, KCC2 bumet counter 0.0152, KCC2 sec2 inactive, HEK293 Tl flux 0.0215, KCC2 ouabain 0.0272 and HEK293 Tl flux2 0.0219.
`CN(C)CC(O)COc1ccc(-c2ccc(C#N)cc2)cc1` (configuration not stated) gave MT stabilize HCS inactive, b-catenin transl inactive, ROMK primary inactive and DTT redox prof inactive.
For COc1ccc(C(=O)N2CCn3c2nc2ccccc23)cc1 the results were MT stabilize HCS inactive, b-catenin transl inactive, ROMK primary inactive and DTT redox prof inactive.
Screening CN1CCC(N(C)C(=S)NC(=O)c2cc(-c3cccc(Br)c3)nc3ccccc23)CC1 returned MT stabilize HCS inactive, b-catenin transl inactive, DTT redox prof inactive, KCC2 mod 15.8, KCC2 secondary inactive, KCC2 bumet counter 0.0149, KCC2 sec2 inactive, HEK293 Tl flux 0.0119, KCC2 ouabain inconclusive and HEK293 Tl flux2 0.0138.
For O=C(NCC(c1cccs1)N1CCOCC1)c1ccccc1NS(=O)(=O)c1cccc([N+](=O)[O-])c1 (configuration not stated) the results were MT stabilize HCS inactive, b-catenin transl inactive, DTT redox prof inactive and KCC2 mod inactive.
`COC(=O)/C=C/C(=O)Nc1cccc(C(F)(F)F)c1` gave MT stabilize HCS inactive, b-catenin transl inactive, DTT redox prof inactive and KCC2 mod inactive.
`COc1ccc(CN(C(=O)c2ccc(-c3ccccc3)[nH]2)C(C(=O)NC(C)(C)C)c2ccncc2)cc1` (configuration not stated) gave MT stabilize HCS inactive, b-catenin transl inactive, ROMK primary inactive, DTT redox prof inactive, KCC2 mod -4.9, KCC2 secondary inactive, KCC2 bumet counter inactive, KCC2 sec2 inconclusive, HEK293 Tl flux inactive, KCC2 ouabain 0.016 and HEK293 Tl flux2 inactive.
CCSC(=S)c1c(C)[nH]n(-c2ccccc2)c1=O was read as b-catenin transl inactive, KCC2 mod 101, KCC2 secondary 0.046, KCC2 bumet counter 0.1, KCC2 sec2 inactive, HEK293 Tl flux 0.061, KCC2 ouabain 0.067 and HEK293 Tl flux2 0.028.
C/C(=N\NC(=O)C1COc2ccccc2O1)c1ccc(N2CCOCC2)cc1 (configuration not stated) was read as MT stabilize HCS inactive, b-catenin transl inactive, ROMK primary inactive, DTT redox prof inactive and KCC2 mod inactive.
`O=C(NNC(=O)c1ccc(Oc2ccc(C3SCCS3)cc2)o1)c1ccc(Cl)cc1` gave b-catenin transl inactive, ROMK primary inactive, KCC2 mod 5.4, KCC2 secondary inactive, KCC2 bumet counter 0.026, KCC2 sec2 inactive, HEK293 Tl flux 0.01, KCC2 ouabain 0.032 and HEK293 Tl flux2 0.01.
O=C(N/N=C/c1cccs1)c1n[nH]c2c1CCCC2 was read as b-catenin transl inactive, ROMK primary inactive and KCC2 mod inactive.
`CC1Cc2ccccc2N1C(=O)CSc1nnc2n1C(C)(C)Cc1ccccc1-2` (configuration not stated) gave MT stabilize HCS inactive, DTT redox prof inactive, KCC2 mod -5.57, KCC2 secondary inactive, KCC2 bumet counter inconclusive, KCC2 sec2 0.0237, HEK293 Tl flux inactive, KCC2 ouabain inconclusive and HEK293 Tl flux2 inactive.
